High-throughput results as filed in PubChem.
A selection: hits, their analogues and other compounds. The true share with any hit is near 4%.
E-sel inducer – induces E-selectin expression in human endothelial cells; HUVEC E-selectin immunofluorescence imaging; normalized: neutral wells 0, TNF-alpha wells 100; activation, % at 7.58 µM; 0.37% of 260,000 active; AID 686992;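 active means mean E-selectin-positive cell signal at least 10% of the positive control, reached in at least 60% of replicates, without over 20% cell loss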
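Material: HUVEC primary endothelial cells; Amount: 3,000 cells per well; Dosing: single concentration; Medium: EGM-2 growth medium on 0.1% gelatin-coated wells; Read-out basis: percent E-selectin-positive cells; Signal: immunofluorescence imaging; Control set: TNF-alpha, DMSO.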
FN deposit inh – fibronectin deposition inhibition; AH1F fibroblasts, Alexa488-fibronectin deposition fluorescence, overnight; inhibition, % at 12.6 µM; 0.086% of 350,000 active;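 active means mean inhibition across replicates of 30% or more, regardless of how many single replicates reach that level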
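Material: AH1F fibroblasts assembling fluorescent fibronectin matrix; amount: 10000 AH1F cells/well; medium: DMEM, 2% serum; reagent: Alexa488-fibronectin, 24 nM final in well; dosing: single compound dose, delivered by pin transfer; incubation: 1 h adhesion, overnight exposure; detection: fluorescence after three HBSS washes, excitation 485 nm, emission 525 nm; measure: fibronectin deposition inhibition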
FGF22 binding – shifts melting point of recombinant human FGF22. recombinant FGF22 thermal shift, SYPRO orange fluorescence; percent of sucrose octasulfate shift, DMSO zero. activity (Tm shift, normalised), % at 9.99 µM. 1.5% of 340,000 active. Q9HCT0. AID 651658;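 active means mean Tm shift, scaled 0 neutral to 100 positive control, at about 1.3% or above, every replicate too, limit read from the data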
Target sequence (Q9HCT0 whole entry, looked up): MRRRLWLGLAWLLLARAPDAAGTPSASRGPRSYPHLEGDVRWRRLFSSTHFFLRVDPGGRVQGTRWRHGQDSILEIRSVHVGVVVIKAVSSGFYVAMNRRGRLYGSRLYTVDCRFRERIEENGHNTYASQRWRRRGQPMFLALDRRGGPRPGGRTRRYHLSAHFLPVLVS
rRNA inh HTS – inhibitors of bacterial rRNA selective over humanized ribosomes. 1.6% of 350,000 active. GFP signal change (wild-type ribosome), % (test concentration not listed). E. coli WT GFP vs humanized-ribosome RFP mutants, fluorescence, 24 h; hits give low values; DMSO median 0, no signal -100;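 active means significant combined selectivity score with lowered wild-type GFP, culture density cut under 30%, mutant RFP and density less affected; inactive means any of these conditions unmet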
Statin myotox sup – suppression of simvastatin myotoxicity. rescue of ATP level, % at 7.49 µM. C2C12 myotubes + simvastatin, ATP luminescence, 48 h; scaled: DMSO 0, geranylgeraniol control 100. 0.78% of 330,000 active;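 active means mean ATP rescue above about 67%, or every replicate alone reaching that limit, limit read from the data, passing the limit was not always enough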;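 further: myotubes were challenged with 10 µM simvastatin during compound exposure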
SIRT5 inh – inhibitors of human sirtuin-5 desuccinylase. Purified SirT5, succinyl-peptide AMC, trypsin-coupled fluorescence. inhibition, % at 15 µM. 1.1% of 330,000 active. AID 652115; in the data active means inhibition above about 15%
Target sequence (Q9NXA8 whole entry, looked up): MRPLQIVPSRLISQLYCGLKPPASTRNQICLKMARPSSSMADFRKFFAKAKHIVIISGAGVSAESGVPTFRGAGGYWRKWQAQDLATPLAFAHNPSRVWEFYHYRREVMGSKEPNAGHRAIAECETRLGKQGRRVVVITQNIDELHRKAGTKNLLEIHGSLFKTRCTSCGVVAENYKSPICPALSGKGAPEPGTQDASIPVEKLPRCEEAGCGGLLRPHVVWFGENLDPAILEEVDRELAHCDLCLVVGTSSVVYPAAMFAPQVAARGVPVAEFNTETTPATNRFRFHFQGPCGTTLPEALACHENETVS
Hits are given with their value; n = inactive; x = no result shown; ! = not confirmed by another sample.

SMILES	E-sel inducer	FN deposit inh	FGF22 binding	rRNA inh HTS	Statin myotox sup	SIRT5 inh
C[C@@H]1CN([C@@H](C)CO)C(=O)c2cc(/C=C/c3ccccc3)cnc2O[C@H]1CN(C)C(=O)Cc1ccccn1	n	n	n	n	n	n
CC1=NN(C(=O)c2ccc(Cn3cc([N+](=O)[O-])cn3)cc2)C(O)(C(F)(F)F)C1 (centres undefined)	n	n	n	x	x	18
C[C@H]1CN([C@@H](C)CO)C(=O)c2cccc(NS(C)(=O)=O)c2O[C@H]1CN(C)C(=O)Nc1ccc(C(F)(F)F)cc1	x	x	n	n	n	n
CN(C)CCCNC(=O)C[C@H]1CC[C@H]2[C@@H](COc3ccc(NC(=O)CN(C)C)cc3C(=O)N2C)O1	x	n	x	n	x	x
C=CCc1cc(OC)ccc1OCCN(C)Cc1ccccc1	n	n	n	-29.8	x	n
NC(=O)C1CCCN(Cc2ccc3ccccc3c2)C1 (centres undefined)	n	n	n	n	n	n
CCn1cc(C(=O)NCc2cccc(C(F)(F)F)c2)c(=O)c2ccc(C)nc21	n	n	n	-23	n	n
O=C(Nc1ccc(F)cc1)C1CC(=O)n2ncnc2N1 (centres undefined)	x	n	43	n	n	n
C[C@@H]1CCCCO[C@H](CN(C)C(=O)Nc2ccc(F)cc2)[C@@H](C)CN([C@H](C)CO)C(=O)c2cc(NC(=O)CCC(F)(F)F)ccc2O1	x	n	n	n	x	n
Nc1nnc(SCCOc2ccccc2)s1	x	x	n	n	n	n
C[C@@H]1CN([C@H](C)CO)S(=O)(=O)c2ccc(-c3cncnc3)cc2O[C@H]1CN(C)Cc1ccncc1	n	x	n	n	n	17.1
Cc1noc(C)c1NC(=O)Nc1cccc2c1O[C@@H](CN(C)Cc1ccc(C(=O)O)cc1)[C@H](C)CN([C@@H](C)CO)C2=O	x	x	n	n	n	n
N#Cc1c([N+](=O)[O-])cc([N+](=O)[O-])cc1S(=O)(=O)Cc1ccccc1	n	44.7	n	n	n	n
Cc1noc(C)c1NC(=O)Nc1ccc2c(c1)C(=O)N([C@@H](C)CO)C[C@H](C)[C@@H](CN(C)C(=O)Nc1ccc(C(F)(F)F)cc1)OCCCC[C@H](C)O2	n	n	n	n	n	n
Cc1ccc(CNC(=O)COC(=O)c2cccnc2Cl)cc1	n	n	43	n	n	x
CC(C)NC(=O)Nc1ccc2c(c1)C(=O)N([C@@H](C)CO)C[C@@H](C)[C@H](CN(C)Cc1ccc(C(=O)O)cc1)OCCCC[C@@H](C)O2	n	n	n	n	x	n
Cc1ccc2c(c1)C1CN(C)CCC1N2S(=O)(=O)c1cccc(C(F)(F)F)c1 (centres undefined)	n	n	n	n	n	n
NC(=O)C[N+]1(CC#CC(O)(c2ccccc2)c2ccccc2)CCCC1	n	n	4.0	n	n	n
COc1ccc(-c2csc3nc(C(C)C)oc(=O)c23)cc1OC	x	n	x	n	n	23.6
COCC(=O)Nc1ccc2c(c1)C(=O)N(C)C[C@@H](OC)[C@@H](C)CN[C@H](C)CO2	n	n	x	n	n	x
CC(=O)OCC(=O)Nc1ccc(Br)c(C)c1	x	n	43	n	x	n
Cc1cccc(OC(=O)Nc2ccc(C(=O)O)c(O)c2)c1	n	n	n	n	n	34.7
Cc1cc(-c2nnc(SCC(=O)Nc3nc(-c4ccccc4)cs3)o2)no1	x	n	n	n	x	n
O=C(CCN1C(=O)/C(=C/c2ccc3c(c2)OCO3)SC1=S)Nc1cccc(C(=O)O)c1	x	n	n	n	n	17.3
COCC(=O)N1C[C@@H](C)[C@@H](OC)CN(C)C(=O)c2ccc(NC(=O)C3CCC3)cc2OC[C@@H]1C	n	n	n	n	n	n
Cc1noc(C)c1NC(=O)Nc1cccc2c1O[C@H](CN(C)S(=O)(=O)c1cn(C)cn1)[C@@H](C)CN([C@@H](C)CO)C2=O	n	n	n	n	n	n
O=C(NNc1ccccc1C(F)(F)F)c1sccc1Br	x	n	n	n	n	20.3
